In ChEMBL document CHEMBL1142721, “Nanomolar inhibitors of CNS epinephrine biosynthesis: (R)-(+)-3-fluoromethyl-7-(N-substituted aminosulfonyl)-1,2,3,4-tetrahydroisoquinolines as potent and highly selective inhibitors of phenylethanolamine N-methyltransferase1” (J Med Chem, 2005):

Biological target: T1, Alpha-2A adrenergic receptor (Rattus norvegicus, UniProt P22909)
T1 sequence (P22909 whole entry): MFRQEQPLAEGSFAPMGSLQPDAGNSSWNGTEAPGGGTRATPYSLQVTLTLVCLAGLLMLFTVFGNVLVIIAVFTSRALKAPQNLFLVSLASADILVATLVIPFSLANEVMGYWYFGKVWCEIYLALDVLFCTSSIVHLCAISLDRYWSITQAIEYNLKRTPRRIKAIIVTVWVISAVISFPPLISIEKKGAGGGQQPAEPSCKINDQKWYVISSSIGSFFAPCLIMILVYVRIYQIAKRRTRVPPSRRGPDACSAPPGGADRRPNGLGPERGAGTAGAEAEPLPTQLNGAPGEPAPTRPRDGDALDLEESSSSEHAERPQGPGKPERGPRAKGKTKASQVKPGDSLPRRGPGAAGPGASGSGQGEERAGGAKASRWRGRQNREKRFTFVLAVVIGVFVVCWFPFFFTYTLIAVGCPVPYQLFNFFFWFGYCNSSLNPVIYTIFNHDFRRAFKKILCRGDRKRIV
Assay: In vitro binding affinity against rat Alpha-2 adrenergic receptor using [3H]clonidine
Procedure, shortened: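 Rat cortex membranes (male Sprague-Dawley) washed by three 50 000 × g spins in ice-cold 50 mM Tris/HCl pH 7.7. Incubated with [3H]clonidine at 2.0 nM final, 25 °C, 30 min. Bound ligand recovered on GF/B filters and counted. Nonspecific binding set with 2 µM phentolamine. Quadruplicate, 5 concentrations over a 16-fold range. IC50 from log-probit analysis, converted by Ki = IC50/(1 + [clonidine]/KD).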

Row | Ki | SMILES
1 | 150 µM | O=S(=O)(Nc1ccc(Cl)cc1)c1ccc2c(c1)CN[C@H](CF)C2
2 | 140 µM | O=S(=O)(Nc1ccc(Cl)cc1)c1ccc2c(c1)CN[C@@H](CF)C2
3 | 680 µM | COCCCNS(=O)(=O)c1ccc2c(c1)CN[C@@H](CF)C2
4 | 550 µM | CCNS(=O)(=O)c1ccc2c(c1)CN[C@@H](CF)C2
5 | 670 µM | O=S(=O)(NCCC(F)(F)F)c1ccc2c(c1)CN[C@@H](CF)C2
6 | 660 µM | O=S(=O)(NCCC(F)(F)F)c1ccc2c(c1)CNC(CF)C2 (configuration not stated)
7 | 200 µM | O=S(=O)(c1ccc2c(c1)CN[C@@H](CF)C2)N1CCSCC1
8 | 570 µM | CCCNS(=O)(=O)c1ccc2c(c1)CN[C@@H](CF)C2
9 | 700 µM | NS(=O)(=O)c1ccc2c(c1)CN[C@@H](CF)C2
10 | 1000 µM | O=S(=O)(NCC(F)(F)F)c1ccc2c(c1)CN[C@@H](CF)C2
11 | 550 µM | CCNS(=O)(=O)c1ccc2c(c1)CNC(CF)C2 (racemic)
12 | 750 µM | COCCCNS(=O)(=O)c1ccc2c(c1)CNC(CF)C2 (racemic)
13 | 1200 µM | O=S(=O)(NCC(F)(F)F)c1ccc2c(c1)CNC(CF)C2 (racemic)
14 | 140 µM | O=S(=O)(Nc1ccc(Cl)cc1)c1ccc2c(c1)CNC(CF)C2 (racemic)
15 | 190 µM | O=S(=O)(c1ccc2c(c1)CNC(CF)C2)N1CCSCC1 (racemic)
16 | 610 µM | CCCNS(=O)(=O)c1ccc2c(c1)CNC(CF)C2 (racemic)
17 | 680 µM | NS(=O)(=O)c1ccc2c(c1)CNC(CF)C2 (racemic)
